The nature of data set [1]: Apparent lipophilicity was determined.
Data set [2] in a line: Ratio of percent injected dose per gram of compound to Swiss-Webster mice brain after 2 min and 30 min of intravenous injection. Type of data set: functional. An outline of the steps:
(§1)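 Female Swiss-Webster mice (23–35 g) received 0.37–3.7 MBq of high specific activity (>7.4 GBq/μmol) 11C-labeled derivative by lateral tail vein, in ≤0.10 mL of 93% isotonic saline/7% ethanol. Mice were killed at 2 or 30 min, and whole brain minus cerebellum was gamma-counted and decay-corrected against injectate standards. %ID/g was multiplied by body weight (kg). The 2 min/30 min ratio was taken from these values.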

Data set [3] is described as follows: Percent injected dose per gram of compound to Swiss-Webster mice brain was measured after 30 min of intravenous injection. Type of data set: functional, Mus musculus. The method, boiled down: as §1
Data set [4] in a line: Percent injected dose per gram of compound to Swiss-Webster mice brain was measured after 2 min of intravenous injection. Type of data set: functional, Mus musculus. The method, boiled down: as §1
Data set [5] has as its target Amyloid-beta precursor protein (Homo sapiens, UniProt P05067). The data set can be described thus: Binding affinity for Amyloid beta 1-40 aggregates in competition with [N-methyl-3H] BTA-1.

From ChEMBL document CHEMBL1145813, “Synthesis and evaluation of 11C-labeled 6-substituted 2-arylbenzothiazoles as amyloid imaging agents” (J Med Chem, 2003) come the findings set out here.

Structures are written as SMILES.

Amyloid-beta precursor protein, sequence (P05067 whole entry): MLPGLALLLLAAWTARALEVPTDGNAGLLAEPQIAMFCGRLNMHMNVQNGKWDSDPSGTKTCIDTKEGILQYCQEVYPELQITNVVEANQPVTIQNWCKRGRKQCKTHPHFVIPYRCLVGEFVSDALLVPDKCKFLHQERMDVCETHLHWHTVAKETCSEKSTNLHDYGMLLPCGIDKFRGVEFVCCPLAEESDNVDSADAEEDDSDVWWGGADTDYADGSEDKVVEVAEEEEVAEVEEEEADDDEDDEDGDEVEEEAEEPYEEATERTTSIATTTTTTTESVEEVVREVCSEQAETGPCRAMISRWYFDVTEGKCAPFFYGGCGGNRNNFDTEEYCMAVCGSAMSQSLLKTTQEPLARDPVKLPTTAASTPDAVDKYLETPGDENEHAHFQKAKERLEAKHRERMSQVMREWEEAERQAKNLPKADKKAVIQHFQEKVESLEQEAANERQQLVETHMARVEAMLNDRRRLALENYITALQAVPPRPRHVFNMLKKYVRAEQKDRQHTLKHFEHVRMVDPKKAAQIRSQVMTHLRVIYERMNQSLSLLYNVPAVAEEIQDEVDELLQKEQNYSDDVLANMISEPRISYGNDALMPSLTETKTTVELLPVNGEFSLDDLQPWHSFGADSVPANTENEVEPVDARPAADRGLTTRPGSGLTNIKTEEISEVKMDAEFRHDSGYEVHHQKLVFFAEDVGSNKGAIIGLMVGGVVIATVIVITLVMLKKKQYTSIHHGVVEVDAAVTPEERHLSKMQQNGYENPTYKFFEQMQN

As usually defined, the chromatographic logD is lipophilicity estimated from chromatographic retention. As a reminder, the Ki is the dissociation constant of the complex between target and ligand, obtained from inhibition or displacement. A lower Ki goes with tighter binding. With `COc1ccc2nc(-c3ccc(N(C)C)cc3)sc2c1`, the chromatographic logD in data set [1] was 3.3. In addition, the Ratio in data set [2] is reported as 1.1. For the same compound, the ID in data set [3] was found to be 0.14%; in data set [4], 0.16%. This compound also registered a Ki in data set [5] of 1.9 nM.

Take `CNc1ccc(-c2nc3ccc(Br)cc3s2)cc1`: the chromatographic logD in data set [1] came to 3.6. In data set [2], the Ratio is reported as 1. Further, the ID in data set [3] and in data set [4] was 0.12% each time. In addition, the Ki in data set [5] stood at 1.7 nM.

For the compound `Cc1ccc2nc(-c3ccc(N(C)C)cc3)sc2c1`, the chromatographic logD in data set [1] stood at 3.8. Moreover, the Ratio in data set [2] is on record as 0.52. Besides, the figures for the ID in data set [3] and in data set [4] were 0.15% and 0.078%, respectively. The same compound yielded an inhibitory constant (Ki) in data set [5] of 64 nM.

With `CNc1ccc(-c2nc3ccc(C)cc3s2)cc1`, in data set [1], the chromatographic logD came to 3.1. Further, the ID stood at 0.083% in data set [3] and 0.22% in data set [4].

With `CN(C)c1ccc(-c2nc3ccc(Br)cc3s2)cc1`, the chromatographic logD in data set [1] came out at 4.4. Moreover, the Ratio in data set [2] stood at 0.49. In addition, the ID in data set [3] amounted to 0.11%; in data set [4], 0.054%. The compound further registered an inhibitory constant (Ki) in data set [5] of 2.9 nM.

For `CN(C)c1ccc(-c2nc3ccc(O)cc3s2)cc1`, the chromatographic logD in data set [1] was determined as 2. Also, the Ratio in data set [2] is given as 3. The ID was 0.1% in data set [3] and 0.32% in data set [4]. In data set [5], this compound showed an inhibition constant Ki of 4.4 nM.

For `COc1ccc2nc(-c3ccc(N)cc3)sc2c1`, in data set [1], the chromatographic logD was 1.9. In data set [2], the Ratio is 3.8. For the same compound, the ID in data set [3] was 0.084%; in data set [4] it was 0.32%. The Ki in data set [5] is 7 nM.

As for `CN(C)c1ccc(-c2nc3ccc(C#N)cc3s2)cc1`, in data set [1], the chromatographic logD worked out at 3.2. The Ratio in data set [2] is 2.5. Moreover, the ID in data set [3] was 0.097%; in data set [4], 0.24%. In data set [5], this compound returned an inhibition constant (Ki) of 11 nM.

In the case of `CNc1ccc(-c2nc3ccc(C#N)cc3s2)cc1`, in data set [1], the chromatographic logD was determined as 2.5. Moreover, the Ratio in data set [2] came out at 5. The ID in data set [3] is 0.063%; in data set [4], 0.32%. In data set [5], this compound showed an inhibitory constant (Ki) of 8.6 nM.

Take `CN(C)c1ccc(-c2nc3ccccc3s2)cc1`: in data set [1], the chromatographic logD amounted to 3.4. Also, the Ratio in data set [2] is reported as 2.5. Further, the ID in data set [3] came to 0.078%; in data set [4], 0.19%. The compound also gave a Ki in data set [5] of 4 nM.

Take `Nc1ccc(-c2nc3ccc(Br)cc3s2)cc1`: the chromatographic logD in data set [1] was found to be 2.9. In data set [5], the Ki was found to be 7.2 nM.

As for `Cc1ccc2nc(-c3ccc(N)cc3)sc2c1`, the chromatographic logD in data set [1] came out at 2.4. In data set [5], this compound yielded a Ki of 9.5 nM.

As to `Nc1ccc(-c2nc3ccccc3s2)cc1`, in data set [1], the chromatographic logD turned out to be 2. Affinity in data set [5] was put at a Ki of 37 nM.

Consider `N#Cc1ccc2nc(-c3ccc(N)cc3)sc2c1`, for which the chromatographic logD in data set [1] was 1.8. Besides, in data set [5], the affinity corresponds to a Ki of 64 nM.

Regarding `CNc1ccc(-c2nc3ccccc3s2)cc1`, the chromatographic logD in data set [1] turned out to be 2.7. The values for the ID in data set [3] and in data set [4] were 0.057% and 0.43%, respectively.

Regarding `Nc1ccc(-c2nc3ccc(O)cc3s2)cc1`, affinity in data set [5] was put at a Ki of 46 nM.

Regarding `CNc1ccc(-c2nc3ccc(OC)cc3s2)cc1`, the chromatographic logD in data set [1] came out at 2.6. Further, the Ratio in data set [2] was found to be 3.2. Besides, the ID in data set [3] stood at 0.1%; in data set [4] it was 0.33%. This compound came in with a Ki in data set [5] of 4.9 nM.

Take `CNc1ccc(-c2nc3ccc(O)cc3s2)cc1` [PITTSBURGH COMPOUND B UNLABELLED]: the values for the ID in data set [3] and in data set [4] were 0.018% and 0.21%, respectively.
